Values joined by “and” are separate entries in the source; they are usually repeats but may differ in a detail not shown here. Equal values may be shown once.
Tests used:
Hsp90α (1-236) NTD [1] = target: Hsp90α (1-236) NTD (Homo sapiens, UniProt P07900); test: ITC binding to Hsp90α NTD; conditions: ITC, 298 K; for N: stoichiometry, one-site model
How it was run: (§1)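 Human Hsp90α residues 1-236, N-terminal His-tagged, expressed in E. coli Rosetta (DE3), purified by Ni-NTA and size exclusion. ITC in matched 40 mM HEPES-KOH pH 7.4, 100 mM NaCl, 1% DMSO. Protein (503 or 336 μM) titrated into test compound (50.7 or 30.1 μM); nucleotides titrated into protein. One-site fit, mean of two titrations ± SEM.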

Hsp90α (1-236) NTD [2] = test: ITC binding to Hsp90α NTD; set-up: species or system Human; conditions: preference for Hsp90α over Hsp90β from ITC KD
How it was run: as §1

Hsp90α S52A (1-236) = Hsp90α S52A (1-236) (Homo sapiens, UniProt P07900, S52A); test: ITC binding to Hsp90α S52A mutant NTD; conditions: for C-values / Kd / TΔS / ΔG / ΔH / N: ITC, 298 K; for N: stoichiometry, one-site model; for fold change in affinity, Hsp90α S52A vs wild type Hsp90α: ratio of ITC KD
How it was run: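 Human Hsp90α NTD (1-236) S52A, N-terminal His-tagged, expressed in E. coli Rosetta (DE3), purified by Ni-NTA then size exclusion. ITC in matched 40 mM HEPES-KOH pH 7.4, 100 mM NaCl, 1% DMSO. 255 or 393 μM protein was injected into 33.0 or 41.8 μM test compound. Wild type was run alike: 503 or 336 μM into 50.7 or 30.1 μM. One-site fit; mean of two titrations ± SEM.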

Hsp90β NTD = Hsp90β NTD (Homo sapiens, UniProt P08238); test: ITC binding to Hsp90β NTD; conditions: 298 K; for N: stoichiometry, one-site model
How it was run: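 Human Hsp90β NTD, N-terminal His-tagged, expressed in E. coli Rosetta (DE3), purified by Ni-NTA then size exclusion. ITC in matched 40 mM HEPES-KOH pH 7.4, 100 mM NaCl, 1% DMSO. 891 or 885 μM protein was injected into 93.3 or 97.8 μM test compound in the cell. For ATP/ADP, protein was in the cell and nucleotide in the syringe. One-site fit; mean of two titrations ± SEM.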

Hsp90β = conditions: competition binding assays; cited from earlier work

Hsp90β NTD, sequence (P08238 1-221 limits assumed): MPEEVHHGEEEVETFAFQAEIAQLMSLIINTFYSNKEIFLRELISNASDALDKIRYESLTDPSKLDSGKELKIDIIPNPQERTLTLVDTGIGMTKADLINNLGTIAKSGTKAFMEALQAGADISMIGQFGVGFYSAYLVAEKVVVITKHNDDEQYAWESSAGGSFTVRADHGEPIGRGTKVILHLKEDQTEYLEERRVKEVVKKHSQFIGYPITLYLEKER

Row | Compound | C-values (Hsp90α (1-236) NTD [1]) | Kd (Hsp90α (1-236) NTD [1]) | TΔS (Hsp90α (1-236) NTD [1]) [kcal/mol] | ΔG (Hsp90α (1-236) NTD [1]) [kcal/mol] | ΔH (Hsp90α (1-236) NTD [1]) [kcal/mol] | N (Hsp90α (1-236) NTD [1]) | α/β selectivity, KD (ITC) (Hsp90α (1-236) NTD [2]) [fold] | C-values (Hsp90α S52A (1-236)) | Kd (Hsp90α S52A (1-236)) [µM] | TΔS (Hsp90α S52A (1-236)) [kcal/mol] | ΔG (Hsp90α S52A (1-236)) [kcal/mol] | ΔH (Hsp90α S52A (1-236)) [kcal/mol] | N (Hsp90α S52A (1-236)) | fold change in affinity, Hsp90α S52A vs wild type Hsp90α (Hsp90α S52A (1-236)) [fold] | C-values (Hsp90β NTD) | Kd (Hsp90β NTD) [µM] | TΔS (Hsp90β NTD) [kcal/mol] | ΔG (Hsp90β NTD) [kcal/mol] | ΔH (Hsp90β NTD) [kcal/mol] | N (Hsp90β NTD) | also measured
1 | Nc1ncnc2c1ncn2[C@@H]1O[C@H](COP(=O)(O)OP(=O)(O)O)[C@@H](O)[C@H]1O [ADP] | 8.40 – 11.1 | 8.6 µM and 8.59 µM | -13.0 ± 0.28 | -6.90 ± 0.00 | -19.9 ± 0.28 | 0.752 ± 0.014 | 1.4 ± 0.2 | 16.7 – 18.2 | 9.06 ± 0.93 | -13.0 ± 0.21 | -6.85 ± 0.07 | -19.8 ± 0.14 | 0.756 ± 0.100 | 1.05 ± 0.11 | 6.74 – 14.1 | 12.4 ± 1.77 | -12.9 ± 0.99 | -6.75 ± 0.07 | -19.7 ± 0.92 | 0.813 ± 0.042 | 
2 | Nc1ncnc2c1ncn2[C@@H]1O[C@H](COP(=O)(O)OP(=O)(O)OP(=O)(O)O)[C@@H](O)[C@H]1O [ATP] | 1.13 – 1.44 | 209 ± 21.9 µM | -12.0 ± 1.84 | -5.05 ± 0.07 | -17.1 ± 1.77 | 0.691 ± 0.066 | 1.3 ± 0.2 | 1.26 – 1.29 | 239 ± 0.71 | -12.7 ± 0.85 | -4.95 ± 0.07 | -17.7 ± 0.78 | 0.592 ± 0.026 | 1.14 ± 0.12 | 1.00 – 1.19 | 281 ± 39.6 | -12.3 ± 2.55 | -4.90 ± 0.14 | -17.2 ± 2.40 | 0.707 ± 0.112 | 
3 | CC(C)c1cc(C(=O)N2Cc3ccccc3C2)c(O)c2cnoc12 [KUNB31] |  |  |  |  |  |  |  |  |  |  |  |  |  |  |  |  |  |  |  |  | preference for Hsp90β over Hsp90α (Hsp90β): 50 fold

Reference: publication PMC6718336 (Proteins, 2019)
